From ChEMBL document CHEMBL1123589, “Phenylpiperazine-based radiopharmaceuticals for brain imaging. 3. Synthesis and evaluation of radioiodinated 1-alkyl-4-phenylpiperazines” (J Med Chem, 1987)

Assays:
Conditions in all cases: in vivo
Rattus norvegicus [1] = experiment: The biodistribution of the [125I]-labeled compound in rats after intravenous injection was evaluated in adrenal at 0.25 hrs; value ranges from 0.97-1.66 (ID.kg/g); format: ADME, organism-based
Outline: (§1)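 Male Sprague-Dawley rats (250–300 g) under ether anesthesia received 10–15 μCi of NCA radioiodinated (125I) tracer iv in 0.1 mL saline. Groups of 3 were killed at 0.25, 1 and 4 h. Blood and tissues were excised, weighed and counted in a γ-well scintillation counter. Values are % injected dose × body mass (kg) per g tissue, given as mean with range.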

Rattus norvegicus [2] = experiment: The biodistribution of the [125I]-labeled compound in rats after intravenous injection was evaluated in adrenal at 1.00 hrs; value ranges from 0.61-1.12 (ID.kg/g); format: ADME, organism-based; outline: as §1
Rattus norvegicus [3] = experiment: The biodistribution of the [125I]-labeled compound in rats after intravenous injection was evaluated in adrenal at 4.00 hrs; value ranges from 0.39-0.45 (ID.kg/g); format: ADME, organism-based; outline: as §1
Rattus norvegicus [4] = experiment: The biodistribution of the [125I]-labeled compound in rats after intravenous injection was evaluated in blood at 0.25 hrs (ID.kg/g); format: ADME, organism-based
Outline: (§2)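 Male Sprague-Dawley rats (250–300 g) under ether anesthesia were given an iv injection of no-carrier-added 125I-labelled agent (10–15 μCi in 0.1 mL saline). The agent was iodinated with chloramine-T in acetate buffer and purified by C-18 HPLC. Groups of N = 3 were killed at 0.25, 1 and 4 h. Blood and tissues were weighed and γ-counted. Values are % ID·kg/g, mean (range).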

Rattus norvegicus [5] = experiment: The biodistribution of the [125I]-labeled compound in rats after intravenous injection was evaluated in blood at 1.00 hrs (ID.kg/g); format: ADME, organism-based; outline: as §2
Rattus norvegicus [6] = experiment: The biodistribution of the [125I]-labeled compound in rats after intravenous injection was evaluated in blood at 4.00 hrs (ID.kg/g); format: ADME, organism-based; outline: as §2
Rattus norvegicus [7] = experiment: The biodistribution of the [125I]-labeled compound in rats after intravenous injection was evaluated in thyroid at 1.00 hrs; value ranges from 2.47-2.81 (ID.kg/g); format: ADME, organism-based, Thyroid gland
Rattus norvegicus [8] = experiment: The biodistribution of the [125I]-labeled compound in rats after intravenous injection was evaluated in brain at 0.25 hrs; value ranges from 0.25-0.30 (ID.kg/g); format: ADME, organism-based; outline: as §1
Rattus norvegicus [9] = experiment: The biodistribution of the [125I]-labeled compound in rats after intravenous injection was evaluated in heart at 0.25 hrs; value ranges from 0.23-0.28 (ID.kg/g); format: ADME, organism-based; outline: as §1
Rattus norvegicus [10] = experiment: The biodistribution of the [125I]-labeled compound in rats after intravenous injection was evaluated in heart at 1.00 hrs; value ranges from 0.16-0.21 (ID.kg/g); format: ADME, organism-based; outline: as §1
Rattus norvegicus [11] = experiment: The biodistribution of the [125I]-labeled compound in rats after intravenous injection was evaluated in heart at 4.00 hrs (ID.kg/g); format: ADME, organism-based; outline: as §1
Rattus norvegicus [12] = experiment: The biodistribution of the [125I]-labeled compound in rats after intravenous injection was evaluated in lung at 4.00 hrs; value ranges from 0.35-0.36 (ID.kg/g); format: ADME, organism-based; outline: as §1
Rattus norvegicus [13] = experiment: The biodistribution of the [125I]-labeled compound in rats after intravenous injection was evaluated in muscle at 0.25 hrs (ID.kg/g); format: ADME, organism-based, Muscle tissue
Outline: (§3)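 Male Sprague-Dawley rats (250–300 g) under ether anesthesia given iv 0.1 mL saline containing 10–15 μCi of NCA ¹²⁵I-labeled agent (chloramine-T iodination, HPLC-purified). Groups of 3 killed at 0.25, 1 and 4 h. Blood and tissues excised, weighed and γ-counted. Values are mean (range) of % injected dose × body mass (kg) per gram of tissue.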

Rattus norvegicus [14] = experiment: The biodistribution of the [125I]-labeled compound in rats after intravenous injection was evaluated in muscle at 4.00 hrs (ID.kg/g); format: ADME, organism-based, Muscle tissue; outline: as §3
Rattus norvegicus [15] = experiment: The biodistribution of the [125I]-labeled compound in rats after intravenous injection was evaluated in thyroid at 4.00 hrs; value ranges from 2.51-3.60 (ID.kg/g); format: ADME, organism-based, Thyroid gland
Rattus norvegicus [16] = experiment: The biodistribution of the [125I]-labeled compound in rats after intravenous injection was evaluated in brain at 4.00 hrs; value ranges from 0.11-0.13 (ID.kg/g); format: ADME, organism-based; outline: as §1
Rattus norvegicus [17] = experiment: The biodistribution of the [125I]-labeled compound in rats after intravenous injection was evaluated in thyroid at 0.25 hrs; value ranges from 2.05-2.47 (ID.kg/g); format: ADME, organism-based, Thyroid gland
Rattus norvegicus [18] = experiment: The biodistribution of the [125I]-labeled compound in rats after intravenous injection was evaluated in fat at 0.25 hr (ID. kg/g); format: ADME, organism-based, Adipose tissue; outline: as §2
Rattus norvegicus [19] = experiment: The biodistribution of the [125I]-labeled compound in rats after intravenous injection was evaluated in fat at 1.00 hrs (ID.kg/g); format: ADME, organism-based, Adipose tissue; outline: as §2
Rattus norvegicus [20] = experiment: The biodistribution of the [125I]-labeled compound in rats after intravenous injection was evaluated in brain at 1.00 hrs; value ranges from 0.21-0.27 (ID.kg/g); format: ADME, organism-based; outline: as §1
Rattus norvegicus [21] = experiment: The biodistribution of the [125I]-labeled compound in rats after intravenous injection was evaluated in fat at 4.00 hrs (ID.kg/g); format: ADME, organism-based, Adipose tissue; outline: as §2
Rattus norvegicus [22] = experiment: The biodistribution of the [125I]-labeled compound in rats after intravenous injection was evaluated in kidney at 4.00 hrs; value ranges from 0.23-0.24 (ID.kg/g); format: ADME, organism-based; outline: as §1
Rattus norvegicus [23] = experiment: The biodistribution of the [125I]-labeled compound in rats after intravenous injection was evaluated in liver at 4.00 hrs; value ranges from 0.19-0.22 (ID.kg/g); format: ADME, organism-based; outline: as §1
Rattus norvegicus [24] = experiment: The biodistribution of the [125I]-labeled compound in rats after intravenous injection was evaluated in lung at 0.25 hrs; value ranges from 1.14-1.30 (ID.kg/g); format: ADME, organism-based; outline: as §1
Rattus norvegicus [25] = experiment: The biodistribution of the [125I]-labeled compound in rats after intravenous injection was evaluated in lung at 1.00 hrs; value ranges from 0.86-0.96 (ID.kg/g); format: ADME, organism-based; outline: as §1
Rattus norvegicus [26] = experiment: The biodistribution of the [125I]-labeled compound in rats after intravenous injection was evaluated in liver at 1.00 hrs; value ranges from 0.30-0.36 (ID.kg/g); format: ADME, organism-based; outline: as §1
Rattus norvegicus [27] = experiment: The biodistribution of the [125I]-labeled compound in rats after intravenous injection was evaluated in kidney at 0.25 hr; value ranges from 0.49-0.61 (ID.kg/g); format: ADME, organism-based; outline: as §1
Rattus norvegicus [28] = experiment: The biodistribution of the [125I]-labeled compound in rats after intravenous injection was evaluated in kidney at 1.00 hrs; value ranges from 0.43-0.47 (ID.kg/g); format: ADME, organism-based; outline: as §1
Rattus norvegicus [29] = experiment: The biodistribution of the [125I]-labeled compound in rats after intravenous injection was evaluated in liver at 0.25 hr; value ranges from 0.32-0.39 (ID.kg/g); format: ADME, organism-based; outline: as §1
Rattus norvegicus [30] = experiment: The biodistribution of the [125I]-labeled compound in rats after intravenous injection was evaluated in muscle at 1.00 hrs (ID.kg/g); format: ADME, organism-based, Muscle tissue; outline: as §3

Biodistribution (Rattus norvegicus [1]): 1.66%
Biodistribution (Rattus norvegicus [2]): 1.12%
Biodistribution (Rattus norvegicus [3]): 0.45%
Biodistribution (Rattus norvegicus [4]): 0.01 % ID·kg/g
Biodistribution (Rattus norvegicus [5]): 0.01 % ID·kg/g
Biodistribution (Rattus norvegicus [6]): 0.01 % ID·kg/g
Biodistribution (Rattus norvegicus [7]): 2.81%
Biodistribution (Rattus norvegicus [8]): 0.3%
Biodistribution (Rattus norvegicus [9]): 0.28%
Biodistribution (Rattus norvegicus [10]): 0.21%
Biodistribution (Rattus norvegicus [11]): 0.08%
Biodistribution (Rattus norvegicus [12]): 0.36%
Biodistribution (Rattus norvegicus [13]): 0.03 % ID·kg/g
Biodistribution (Rattus norvegicus [14]): 0.01 %ID·kg/g
Biodistribution (Rattus norvegicus [15]): 3.6%
Biodistribution (Rattus norvegicus [16]): 0.13%
Biodistribution (Rattus norvegicus [17]): 2.47%
Biodistribution (Rattus norvegicus [18]): 0.01 % ID·kg/g
Biodistribution (Rattus norvegicus [19]): 0.01 % ID·kg/g
Biodistribution (Rattus norvegicus [20]): 0.27%
Biodistribution (Rattus norvegicus [21]): 0.01%
Biodistribution (Rattus norvegicus [22]): 0.24%
Biodistribution (Rattus norvegicus [23]): 0.22%
Biodistribution (Rattus norvegicus [24]): 1.3%
Biodistribution (Rattus norvegicus [25]): 0.96%
Biodistribution (Rattus norvegicus [26]): 0.36%
Biodistribution (Rattus norvegicus [27]): 0.61%
Biodistribution (Rattus norvegicus [28]): 0.47%
Biodistribution (Rattus norvegicus [29]): 0.39%
Biodistribution (Rattus norvegicus [30]): 0.03 %ID·kg/g
SMILES: Ic1ccc(N2CCN(C3CCCCC3)CC2)cc1
